Reference: ChEMBL document CHEMBL1136201, “Synthesis and binding selectivity of 7- and 15-decylbenzolactone-V8 for the C1 domains of protein kinase C isozymes” (Bioorg Med Chem Lett, 2003)

What was measured:
[1] = target: T1, Protein kinase C beta type (Homo sapiens, UniProt P05771); test: Displacement of [3H]PDBu from protein kinase C Beta-C1A domain
Procedure, shortened: (§1)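 Synthetic C1 peptides of about 50 amino acids, used as surrogates for the PKC C1 domains, were incubated with [3H]phorbol 12,13-dibutyrate (PDBu). Competitor was assessed by inhibition of specific [3H]PDBu binding. […] Values are given with standard deviation from at least two separate experiments.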

[2] = target: T2, Protein kinase C delta type (Homo sapiens, UniProt Q05655); test: Displacement of [3H]PDBu from protein kinase C Delta-C1A domain; procedure, shortened: as §1
[3] = target: T3, Protein kinase C eta type (Homo sapiens, UniProt P24723); test: Displacement of [3H]PDBu from protein kinase C eta-C1A domain; procedure, shortened: as §1
[4] = target: T4, Protein kinase C gamma type (Homo sapiens, UniProt P05129); test: Displacement of [3H]-PDBu from protein kinase C gamma-C1B domain; procedure, shortened: as §1
[5] = target: Protein kinase C theta type (Homo sapiens, UniProt Q04759); test: Displacement of [3H]PDBu from protein kinase C Theta-C1B domain; procedure, shortened: as §1
[6] = target: T3, Protein kinase C eta type; test: Displacement of [3H]PDBu from protein kinase C eta-C1B domain; procedure, shortened: as §1
[7] = target: T5, Protein kinase C alpha type (Homo sapiens, UniProt P17252); test: Displacement of [3H]PDBu from protein kinase C Alpha-C1B domain; procedure, shortened: as §1
[8] = target: T6, Protein kinase C epsilon type (Homo sapiens, UniProt Q02156); test: Displacement of [3H]-PDBu from protein kinase C epsilon-C1B domain; procedure, shortened: as §1
T6 sequence (Q02156 whole entry): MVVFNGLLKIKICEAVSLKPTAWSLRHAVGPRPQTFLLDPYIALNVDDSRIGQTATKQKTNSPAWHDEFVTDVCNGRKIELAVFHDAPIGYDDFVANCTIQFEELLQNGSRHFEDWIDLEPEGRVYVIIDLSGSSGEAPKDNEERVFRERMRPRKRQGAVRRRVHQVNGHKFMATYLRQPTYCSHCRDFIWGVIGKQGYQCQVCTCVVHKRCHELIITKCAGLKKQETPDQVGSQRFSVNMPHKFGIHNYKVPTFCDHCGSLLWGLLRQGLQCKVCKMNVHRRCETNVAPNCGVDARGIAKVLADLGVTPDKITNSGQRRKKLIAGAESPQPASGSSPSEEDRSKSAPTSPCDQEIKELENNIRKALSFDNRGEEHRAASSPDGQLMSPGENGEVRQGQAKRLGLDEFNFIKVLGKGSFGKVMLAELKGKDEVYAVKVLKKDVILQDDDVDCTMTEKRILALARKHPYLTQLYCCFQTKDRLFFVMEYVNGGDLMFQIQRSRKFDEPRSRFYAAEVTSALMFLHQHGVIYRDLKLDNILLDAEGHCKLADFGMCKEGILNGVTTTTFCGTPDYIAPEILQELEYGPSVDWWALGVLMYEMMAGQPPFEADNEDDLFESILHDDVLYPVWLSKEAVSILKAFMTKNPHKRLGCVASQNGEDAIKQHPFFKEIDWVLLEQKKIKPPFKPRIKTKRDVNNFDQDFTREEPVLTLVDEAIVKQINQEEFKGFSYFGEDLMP

[9] = target: T4, Protein kinase C gamma type; test: Displacement of [3H]PDBu from protein kinase C gamma-C1A domain; procedure, shortened: as §1
[10] = target: T6, Protein kinase C epsilon type; test: Displacement of [3H]-PDBu from protein kinase C epsilon-C1A domain; procedure, shortened: as §1
[11] = target: T5, Protein kinase C alpha type; test: Displacement of [3H]PDBu from protein kinase C Alpha-C1A domain; procedure, shortened: as §1
[12] = target: T2, Protein kinase C delta type; test: Displacement of [3H]PDBu from protein kinase C Delta-C1B domain; procedure, shortened: as §1
[13] = target: T1, Protein kinase C beta type; test: Displacement of [3H]PDBu from protein kinase C Beta-C1B domain; procedure, shortened: as §1

T3 sequence (P24723 whole entry, the tested form may be a part): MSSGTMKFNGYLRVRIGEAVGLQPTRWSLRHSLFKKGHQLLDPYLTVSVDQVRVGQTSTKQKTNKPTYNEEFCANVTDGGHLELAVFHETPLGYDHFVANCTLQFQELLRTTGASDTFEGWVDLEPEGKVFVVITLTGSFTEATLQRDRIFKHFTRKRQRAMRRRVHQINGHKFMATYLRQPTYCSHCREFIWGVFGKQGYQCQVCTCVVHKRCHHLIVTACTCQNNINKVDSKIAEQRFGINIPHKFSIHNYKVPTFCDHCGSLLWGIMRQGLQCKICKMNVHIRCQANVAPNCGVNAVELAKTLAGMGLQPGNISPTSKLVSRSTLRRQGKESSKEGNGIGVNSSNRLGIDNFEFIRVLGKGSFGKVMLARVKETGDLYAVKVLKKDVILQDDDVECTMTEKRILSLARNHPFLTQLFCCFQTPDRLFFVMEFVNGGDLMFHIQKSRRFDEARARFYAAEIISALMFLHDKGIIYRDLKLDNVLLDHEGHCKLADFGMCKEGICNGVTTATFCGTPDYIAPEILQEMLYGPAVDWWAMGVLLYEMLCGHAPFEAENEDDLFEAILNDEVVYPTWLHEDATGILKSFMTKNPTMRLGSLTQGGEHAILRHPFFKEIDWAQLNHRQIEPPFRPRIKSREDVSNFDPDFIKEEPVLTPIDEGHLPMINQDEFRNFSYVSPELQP
T2 sequence (Q05655 whole entry, the tested form may be a part): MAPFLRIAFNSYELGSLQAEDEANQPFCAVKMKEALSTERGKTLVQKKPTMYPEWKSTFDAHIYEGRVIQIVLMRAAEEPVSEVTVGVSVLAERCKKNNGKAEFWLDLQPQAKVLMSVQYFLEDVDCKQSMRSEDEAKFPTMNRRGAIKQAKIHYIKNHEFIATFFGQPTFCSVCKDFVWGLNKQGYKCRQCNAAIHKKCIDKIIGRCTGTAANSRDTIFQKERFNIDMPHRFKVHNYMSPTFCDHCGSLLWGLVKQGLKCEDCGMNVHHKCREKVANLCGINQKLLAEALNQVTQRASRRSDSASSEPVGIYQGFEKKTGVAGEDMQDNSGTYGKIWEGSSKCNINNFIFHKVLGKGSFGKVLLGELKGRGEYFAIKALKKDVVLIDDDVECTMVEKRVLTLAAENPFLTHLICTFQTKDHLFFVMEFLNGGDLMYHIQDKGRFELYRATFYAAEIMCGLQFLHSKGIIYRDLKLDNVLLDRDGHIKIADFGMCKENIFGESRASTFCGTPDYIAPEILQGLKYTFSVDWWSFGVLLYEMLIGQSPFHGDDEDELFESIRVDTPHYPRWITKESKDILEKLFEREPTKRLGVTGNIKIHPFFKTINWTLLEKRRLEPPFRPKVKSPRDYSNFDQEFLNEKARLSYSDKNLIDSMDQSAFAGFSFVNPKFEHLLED
T1 sequence (P05771 whole entry, the tested form may be a part): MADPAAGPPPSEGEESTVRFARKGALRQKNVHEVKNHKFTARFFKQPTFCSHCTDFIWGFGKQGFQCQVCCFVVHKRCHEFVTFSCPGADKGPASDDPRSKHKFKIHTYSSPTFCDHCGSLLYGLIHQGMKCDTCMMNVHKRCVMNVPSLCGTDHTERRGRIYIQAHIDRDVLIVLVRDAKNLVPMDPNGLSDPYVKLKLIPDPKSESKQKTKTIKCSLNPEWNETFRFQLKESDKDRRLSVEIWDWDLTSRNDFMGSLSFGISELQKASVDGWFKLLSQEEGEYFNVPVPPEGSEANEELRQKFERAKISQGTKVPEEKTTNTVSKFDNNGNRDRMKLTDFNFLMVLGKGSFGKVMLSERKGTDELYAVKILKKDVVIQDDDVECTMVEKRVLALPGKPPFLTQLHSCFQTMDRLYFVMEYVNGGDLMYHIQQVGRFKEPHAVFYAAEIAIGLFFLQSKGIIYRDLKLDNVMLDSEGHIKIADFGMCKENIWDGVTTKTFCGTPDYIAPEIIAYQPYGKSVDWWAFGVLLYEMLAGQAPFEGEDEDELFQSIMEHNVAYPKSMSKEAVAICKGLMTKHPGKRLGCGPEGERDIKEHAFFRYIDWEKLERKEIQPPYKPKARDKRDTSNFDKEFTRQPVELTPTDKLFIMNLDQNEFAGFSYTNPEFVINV
Protein kinase C theta type, sequence (Q04759 whole entry, the tested form may be a part): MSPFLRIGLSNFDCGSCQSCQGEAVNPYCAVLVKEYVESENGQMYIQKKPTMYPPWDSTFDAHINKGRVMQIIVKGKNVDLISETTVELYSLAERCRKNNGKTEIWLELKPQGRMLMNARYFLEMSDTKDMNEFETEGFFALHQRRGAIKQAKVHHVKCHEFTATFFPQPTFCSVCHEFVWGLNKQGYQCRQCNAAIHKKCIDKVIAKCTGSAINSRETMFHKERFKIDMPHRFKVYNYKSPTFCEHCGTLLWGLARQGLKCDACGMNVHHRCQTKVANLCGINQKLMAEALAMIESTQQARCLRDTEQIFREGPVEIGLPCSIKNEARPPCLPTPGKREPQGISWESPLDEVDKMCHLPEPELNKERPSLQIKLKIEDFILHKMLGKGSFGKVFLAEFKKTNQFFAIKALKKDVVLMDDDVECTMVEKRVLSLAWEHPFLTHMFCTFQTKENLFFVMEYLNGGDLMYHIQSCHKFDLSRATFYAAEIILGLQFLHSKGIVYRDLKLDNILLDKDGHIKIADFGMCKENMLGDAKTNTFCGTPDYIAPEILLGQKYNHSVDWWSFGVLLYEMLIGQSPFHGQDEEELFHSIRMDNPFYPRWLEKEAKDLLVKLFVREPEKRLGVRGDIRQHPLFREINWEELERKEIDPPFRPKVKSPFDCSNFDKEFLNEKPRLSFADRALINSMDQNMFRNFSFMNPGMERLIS

Ki [1] [µM] | Ki [2] [µM] | Ki [3] [µM] | Ki [4] [µM] | Ki [5] [µM] | Ki [6] [µM] | Ki [7] [µM] | Ki [8] [µM] | Ki [9] [µM] | Ki [10] [µM] | Ki [11] [µM] | Ki [12] [µM] | Ki [13] [µM] | Structure (SMILES)
4.69 | 30.3 | 6.33 | 2.82 | 0.358 | 0.189 | > 10 | 0.411 | 5.75 | 5.36 | 4.58 | 0.415 | 2.07 | CCCCCCCCCCCN1c2ccccc2C[C@@H](CO)OC(=O)[C@@H]1C(C)C
1.14 | 6.15 | 1.59 | 0.675 | 0.062 | 0.037 | 4.05 | 0.083 | 2.36 | 4.83 | 0.412 | 0.149 | 0.61 | CCCCCCCCCCc1ccc2c(c1)N(C)[C@@H](C(C)C)C(=O)O[C@H](CO)C2
0.539 | > 10 | 4.25 | 1.72 | 0.167 | 0.111 | > 10 | 0.54 | 0.97 | 7.88 | 0.87 | 0.092 | 2.69 | CCCCCCCCCCc1cccc2c1C[C@@H](CO)OC(=O)[C@H](C(C)C)N2C
